Assay results as given in ChEMBL document CHEMBL1921718, “Structure-activity relationships in toll-like receptor 2-agonists leading to simplified monoacyl lipopeptides” (J Med Chem, 2011).
Activity calls are given as the source filed them. The rule behind the calls is not given here.

Assays:
Toll-like receptor 2 = Toll-like receptor 2 (Homo sapiens, UniProt O60603); assay: Agonist activity at human TLR2 expressed in HEK293 cells assessed as NF-kappaB induction measured soluble alkaline phosphatase after 12 hrs by spectrophotometric analysis; type: functional, cell-based
Chain of Toll-like receptor 2 (O60603 whole entry): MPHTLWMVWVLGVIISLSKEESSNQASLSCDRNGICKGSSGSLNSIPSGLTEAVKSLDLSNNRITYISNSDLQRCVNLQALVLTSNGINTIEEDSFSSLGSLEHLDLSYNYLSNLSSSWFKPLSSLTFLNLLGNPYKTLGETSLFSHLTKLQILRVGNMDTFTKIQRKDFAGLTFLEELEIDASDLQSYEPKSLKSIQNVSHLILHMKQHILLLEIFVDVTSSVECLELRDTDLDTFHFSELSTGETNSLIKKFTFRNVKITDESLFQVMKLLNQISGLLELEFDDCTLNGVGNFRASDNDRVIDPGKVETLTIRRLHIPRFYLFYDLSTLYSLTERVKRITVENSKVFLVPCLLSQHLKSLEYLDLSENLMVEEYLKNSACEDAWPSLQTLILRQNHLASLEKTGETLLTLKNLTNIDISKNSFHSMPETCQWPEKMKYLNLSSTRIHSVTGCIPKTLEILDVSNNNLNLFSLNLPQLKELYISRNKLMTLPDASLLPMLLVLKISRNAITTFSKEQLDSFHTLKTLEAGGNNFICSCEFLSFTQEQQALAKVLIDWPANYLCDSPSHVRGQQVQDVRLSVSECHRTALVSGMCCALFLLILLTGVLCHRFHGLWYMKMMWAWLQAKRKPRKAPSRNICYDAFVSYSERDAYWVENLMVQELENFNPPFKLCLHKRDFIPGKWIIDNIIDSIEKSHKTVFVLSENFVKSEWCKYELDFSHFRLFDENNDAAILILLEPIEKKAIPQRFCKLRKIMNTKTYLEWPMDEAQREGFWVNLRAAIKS
Outline: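 HEK-Blue cells (HEK293 stably transfected with human TLR2 and NF-κB-driven secreted alkaline phosphatase) kept in selection medium with zeocin and normocin; seeded ~10^5 cells/mL, grown to confluency, then stimulated 12 h with serially diluted compounds. Supernatant sAP read spectrophotometrically at 620 nm using an alkaline phosphatase-specific chromogen in the detection medium.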

[1] = Aqueous solubility of the compound; type: physicochemical; conditions: buffer
[2] = Upregulation of p38 MAPK expression in […] […] by flow cytometric analysis; type: functional, cell-based; conditions: Homo sapiens
Outline: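 Heparinized fresh human whole blood exposed to graded compound concentrations in saline for 15 min at 37 °C. Red cells lysed and leukocytes fixed in one step, then permeabilized in ice-cold methanol 30 min. Stained with PE anti-phospho-p38MAPK (pT180/pY182, α/β/γ/δ isoforms). Single-colour PE flow cytometry on 20,000 gated events.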

[3] = Upregulation of CD11b expression in human […] by flow cytometric analysis; type: functional, cell-based
Outline: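 Fresh heparinized or anticoagulated human whole blood from healthy adults, incubated with graded compound dilutions 1 h at 37 °C, with saline negative controls. Kept on ice 15 min, then stained with anti-CD11b on ice 30 min so only surface CD11b was labelled. Red cells lysed and leukocytes fixed in one step; PE single-colour flow cytometry on 20,000 gated events.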

SMILES: CCCCCCCCCCCC(=O)OC[C@H](CSC[C@H](N)C(=O)N[C@@H](CO)C(=O)O)OC(=O)CCCCCCCCCCC
- EC50 (Toll-like receptor 2): 6.48 nM

SMILES: CCCCCCCCCCCCCCCC(=O)O[C@H](COC(=O)CNCCCOCCOCCOCCCN)CSC[C@H](N)C(=O)N[C@@H](CO)C(=O)O
- EC50 (Toll-like receptor 2): 1.55 nM
- solubility [1]: soluble

SMILES: CCOCCOCCOCCCNCC(=O)OC[C@H](CSC[C@H](N)C(=O)N[C@@H](CO)C(=O)O)OC(=O)CNCCCOCCOCCOCC
- EC50 (Toll-like receptor 2): > 1000 nM

SMILES: CCCCCCCCCCCCCCCC(=O)OC[C@H](C[Se]C[C@H](N)C(=O)N[C@@H](CO)C(=O)OC)OC(=O)CCCCCCCCCCCCCCC
- EC50 (Toll-like receptor 2): 0.26 nM

SMILES: CCCCCCCCCCCCCCCC(=O)OCCCSC[C@H](N)C(=O)N[C@@H](CO)C(=O)OC
- EC50 (Toll-like receptor 2): > 1000 nM

SMILES: CCCCCCCCCCCCCCCC(=O)OC[C@H](CSC[C@H](NC(=O)CC[C@H](N)C(=O)O)C(=O)NCC(=O)OC(C)C)OC(=O)CCCCCCCCCCCCCCC
- EC50 (Toll-like receptor 2): > 1000 nM

SMILES: CCCCCCCCCCCCCCCC(=O)OC[C@H](CSCCC(=O)N[C@@H](CO)C(=O)OC)OC(=O)CCCCCCCCCCCCCCC
- EC50 (Toll-like receptor 2): > 1000 nM

SMILES: CCCCCCCCCCCCCC(=O)OC[C@H](CSC[C@H](N)C(=O)N[C@@H](CO)C(=O)O)OC(=O)CCCCCCCCCCCCC
- EC50 (Toll-like receptor 2): 0.56 nM

SMILES: CC/C=C\C/C=C\C/C=C\CCCCCCCC(=O)OC[C@H](CSC[C@H](N)C(=O)NCC(=O)OC(C)C)OC(=O)CCCCCCC/C=C\C/C=C\C/C=C\CC
- EC50 (Toll-like receptor 2): 0.87 nM

SMILES: CCCCCCCCCCCCCCCC(=O)OC[C@H](CSC[C@H](N)C(=O)NCC(=O)OC(C)C)OC(=O)CCCCCCCCCCCCCCC
- EC50 (Toll-like receptor 2): 0.45 nM

SMILES: CCCCCCCCCCCCCCCCOC(=O)CSC[C@H](N)C(=O)N[C@@H](CO)C(=O)OC
- EC50 (Toll-like receptor 2): > 1000 nM

SMILES: CCCCCCCCCCCCCCCC(=O)OCCSC[C@H](N)C(=O)N[C@@H](CO)C(=O)OC
- EC50 (Toll-like receptor 2): 4.44 nM
- Activity [2]: Active
- Activity [3]: Active

SMILES: CCCCCCCCCCCCCCCC(=O)O[C@H](CO)CSC[C@H](N)C(=O)N[C@@H](CO)C(=O)O
- EC50 (Toll-like receptor 2): 1.86 nM

SMILES: CCCCCCCCCCCCCCCC(=O)OCC(CSC[C@H](N)C(=O)N[C@@H](CO)C(=O)O)OC(=O)CCCCCCCCCCCCCCC (mixture of isomers)
- Activity [2]: Active
- Activity [3]: Active

SMILES: CCCCCCCCCCCCCCCC(=O)OC[C@@H](O)CSC[C@H](N)C(=O)N[C@@H](CO)C(=O)O
- EC50 (Toll-like receptor 2): 1.95 nM

SMILES: CCCCCCCCCCCCCCCC(=O)O[C@H](COC(=O)CNCCCOCCOCCOCC)CSC[C@H](N)C(=O)N[C@@H](CO)C(=O)O
- EC50 (Toll-like receptor 2): 2.11 nM
- solubility [1]: soluble

SMILES: CCCCCCCCCCCCCCCC(=O)OC[C@H](CSC(C)(C)[C@H](N)C(=O)N[C@@H](CO)C(=O)O)OC(=O)CCCCCCCCCCCCCCC
- EC50 (Toll-like receptor 2): > 1000 nM

SMILES: CCCCCCCCCCCCCCCCOC(=O)CCSC[C@H](N)C(=O)N[C@@H](CO)C(=O)OC
- EC50 (Toll-like receptor 2): > 1000 nM

SMILES: CCCCC/C=C\C/C=C\CCCCCCCC(=O)OC[C@H](CSC[C@H](N)C(=O)NCC(=O)OC(C)C)OC(=O)CCCCCCC/C=C\C/C=C\CCCCC
- EC50 (Toll-like receptor 2): 1 nM

SMILES: CCCCCCCCCCCCCCCCCC(=O)OC[C@H](CSC[C@H](N)C(=O)N[C@@H](CO)C(=O)O)OC(=O)CCCCCCCCCCCCCCCCC
- EC50 (Toll-like receptor 2): 1.47 nM

SMILES: CCCCCCCCCCCCCCCC(=O)O[C@H](COC(=O)CNCCCNCCCCNCCCN)CSC[C@H](N)C(=O)N[C@@H](CO)C(=O)O
- EC50 (Toll-like receptor 2): 3.23 nM
- solubility [1]: soluble

SMILES: CCCCCCCCCCCCCCCC(=O)OC[C@H](CSCC[C@H](N)C(=O)N[C@@H](CO)C(=O)O)OC(=O)CCCCCCCCCCCCCCC
- EC50 (Toll-like receptor 2): > 1000 nM

SMILES: CCCCCCCCCCCCCCCC(=O)OC[C@H](CSC(C)(C)[C@@H](N)C(=O)N[C@@H](CO)C(=O)OC)OC(=O)CCCCCCCCCCCCCCC
- EC50 (Toll-like receptor 2): > 1000 nM
